# Measurements from ChEMBL document CHEMBL1147202, “Novel selective human melanocortin-3 receptor ligands: use of the 4-amino-1,2,4,5-tetrahydro-2-benzazepin-3-one (Aba) scaffold” (Bioorg Med Chem Lett, 2007).
# Key:
# [1] = target: T1, Melanocyte-stimulating hormone receptor (Homo sapiens, UniProt Q01726); assay: Maximum effect on human MC1R expressed in HEK293 cells assessed as intracellular cAMP accumulation at 0.0001 to 10 uM; format: functional, cell-based
# Outline: (§1)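 Transfected HEK293 cells, grown in MEM with 10% FBS, seeded 48 h before assay (50,000 cells/well). Cells preincubated 1 min at 37 °C in Earle's balanced salt solution with IBMX, then exposed 3 min at 37 °C to peptide at 10−10 to 10−5 M. Reaction stopped with ice-cold Tris/EDTA and boiling for 7 min. cAMP in supernatant measured by [3H]cAMP/PKA competition against a standard curve. EC50 from nonlinear least-squares fit, two experiments in triplicate.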
# Target sequence in this assay (Q01726 whole entry, looked up): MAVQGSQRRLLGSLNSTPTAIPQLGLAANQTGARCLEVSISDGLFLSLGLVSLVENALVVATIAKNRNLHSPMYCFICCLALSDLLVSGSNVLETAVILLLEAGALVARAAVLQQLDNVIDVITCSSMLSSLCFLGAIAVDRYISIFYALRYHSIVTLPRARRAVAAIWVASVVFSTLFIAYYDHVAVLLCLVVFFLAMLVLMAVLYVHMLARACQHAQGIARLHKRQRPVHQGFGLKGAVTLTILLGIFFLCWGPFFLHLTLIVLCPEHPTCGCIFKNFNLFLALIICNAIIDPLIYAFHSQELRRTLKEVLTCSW
# Melanocortin receptor 3 [2] = target: T2, Melanocortin receptor 3 (Homo sapiens, UniProt P41968); assay: Maximum effect on human MC3R expressed in HEK293 cells assessed as intracellular cAMP accumulation at 0.0001 to 10 uM; format: functional, cell-based; outline: as §1
# T2 sequence (P41968 whole entry): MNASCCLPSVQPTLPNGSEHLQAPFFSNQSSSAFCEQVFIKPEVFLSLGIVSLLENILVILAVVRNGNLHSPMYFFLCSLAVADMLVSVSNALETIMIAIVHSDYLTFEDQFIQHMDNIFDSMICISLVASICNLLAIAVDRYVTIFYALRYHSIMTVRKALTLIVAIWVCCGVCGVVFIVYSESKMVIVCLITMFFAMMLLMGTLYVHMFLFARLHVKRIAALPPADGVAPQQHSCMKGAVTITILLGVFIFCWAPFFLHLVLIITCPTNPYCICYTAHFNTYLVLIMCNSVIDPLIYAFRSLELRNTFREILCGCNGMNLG
# Melanocortin receptor 4 [3] = target: T3, Melanocortin receptor 4 (Homo sapiens, UniProt P32245); assay: Maximum effect on human MC4R expressed in HEK293 cells assessed as intracellular cAMP accumulation at 0.0001 to 10 uM; format: functional, cell-based; outline: as §1
# T3 sequence (P32245 whole entry): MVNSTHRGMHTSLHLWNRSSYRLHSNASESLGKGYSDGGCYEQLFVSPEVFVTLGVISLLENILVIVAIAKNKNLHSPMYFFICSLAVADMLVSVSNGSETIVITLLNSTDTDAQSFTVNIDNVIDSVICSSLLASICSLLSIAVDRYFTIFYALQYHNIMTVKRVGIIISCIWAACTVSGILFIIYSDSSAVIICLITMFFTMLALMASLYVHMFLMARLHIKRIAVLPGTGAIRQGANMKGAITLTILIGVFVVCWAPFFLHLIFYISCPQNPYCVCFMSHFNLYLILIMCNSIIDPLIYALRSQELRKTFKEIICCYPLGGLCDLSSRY
# Melanocortin receptor 5 [4] = target: T4, Melanocortin receptor 5 (Homo sapiens, UniProt P33032); assay: Maximum effect on human MC5R expressed in HEK293 cells assessed as intracellular cAMP accumulation at 0.0001 to 10 uM; format: functional, cell-based; outline: as §1
# T4 sequence (P33032 whole entry): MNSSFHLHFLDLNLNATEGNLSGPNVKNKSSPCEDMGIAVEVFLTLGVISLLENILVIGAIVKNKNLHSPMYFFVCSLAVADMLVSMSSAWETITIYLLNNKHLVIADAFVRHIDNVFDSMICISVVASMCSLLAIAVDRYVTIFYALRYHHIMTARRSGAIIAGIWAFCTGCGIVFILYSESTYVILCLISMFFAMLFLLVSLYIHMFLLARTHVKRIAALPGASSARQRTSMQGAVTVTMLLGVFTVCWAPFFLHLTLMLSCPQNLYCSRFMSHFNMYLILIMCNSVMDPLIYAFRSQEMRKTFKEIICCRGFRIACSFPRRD
# [5] = target: T1, Melanocyte-stimulating hormone receptor; assay: Displacement of [125I]NDPalphaMSH from human MC1R expressed in HEK293 cells; format: cell-based
# Outline: (§2)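 Whole HEK293 cells stably expressing the receptor, seeded 48 h before assay (50,000 cells/well), washed with MEM/25 mM bicarbonate. Cells lysed with NaOH/Triton X-100 and counted by gamma counting. IC50 from nonlinear least-squares fit, two experiments in triplicate.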
# Target sequence in this assay (Q01726 whole entry): as the sequence (Q01726 whole entry, looked up) above
# [6] = target: T1, Melanocyte-stimulating hormone receptor; assay: Effect on human MC1R expressed in HEK293 cells assessed as intracellular cAMP accumulation; format: functional, cell-based; outline: as §1
# Target sequence in this assay (Q01726 whole entry): as the sequence (Q01726 whole entry, looked up) above
# Melanocortin receptor 3 [7] = target: T2, Melanocortin receptor 3; assay: Displacement of [125I]NDPalphaMSH from human MC3R expressed in HEK293 cells; format: cell-based; outline: as §2
# Melanocortin receptor 3 [8] = target: T2, Melanocortin receptor 3; assay: Effect on human MC3R expressed in HEK293 cells assessed as intracellular cAMP accumulation; format: functional, cell-based; outline: as §1
# Melanocortin receptor 4 [9] = target: T3, Melanocortin receptor 4; assay: Displacement of [125I]NDPalphaMSH from human MC4R expressed in HEK293 cells; format: cell-based; outline: as §2
# Melanocortin receptor 4 [10] = target: T3, Melanocortin receptor 4; assay: Effect on human MC4R expressed in HEK293 cells assessed as intracellular cAMP accumulation; format: functional, cell-based; outline: as §1
# Melanocortin receptor 5 [11] = target: T4, Melanocortin receptor 5; assay: Displacement of [125I]NDPalphaMSH from human MC5R expressed in HEK293 cells; format: cell-based; outline: as §2
# Melanocortin receptor 5 [12] = target: T4, Melanocortin receptor 5; assay: Effect on human MC5R expressed in HEK293 cells assessed as intracellular cAMP accumulation; format: functional, cell-based; outline: as §1
structure (smiles),measurement,setting,value
CCCC[C@H](N)C(=O)N[C@H]1CC(=O)NCCCC[C@@H](C(N)=O)NC(=O)[C@H](Cc2c[nH]c3ccccc23)NC(=O)[C@H](CCCNC(=N)N)NC(=O)[C@@H](Cc2ccc3ccccc3c2)NC(=O)[C@H](Cc2cnc[nH]2)NC1=O,Activity,[1],100%
CCCC[C@@H](NC(C)=O)C(=O)N[C@@H](CC(=O)O)C(=O)NC1Cc2ccccc2CN([C@@H](Cc2ccccc2)C(=O)N[C@@H](CCCNC(=N)N)C(=O)N[C@@H](Cc2c[nH]c3ccccc23)C(=O)N[C@@H](CCCCN)C(N)=O)C1=O (stereo not given in full),Activity,[1],0%
same,Activity,Melanocortin receptor 3 [2],0%
same,Activity,Melanocortin receptor 4 [3],0%
same,Activity,Melanocortin receptor 5 [4],0%
CCCC[C@H](NC(C)=O)C(=O)N[C@@H](CC(=O)O)C(=O)N[C@H]1Cc2ccccc2CN([C@H](Cc2ccccc2)C(=O)N[C@@H](CCCN=C(N)N)C(=O)N[C@@H](Cc2c[nH]c3ccccc23)C(=O)N[C@@H](CCCCN)C(N)=O)C1=O,IC50,[5]; hek293,> 10000 nM
same,EC50,[6]; hek293,> 10000 nM
same,IC50,Melanocortin receptor 3 [7]; hek293,> 10000 nM
same,EC50,Melanocortin receptor 3 [8]; hek293,> 10000 nM
same,IC50,Melanocortin receptor 4 [9]; hek293,> 10000 nM
same,EC50,Melanocortin receptor 4 [10]; hek293,> 10000 nM
same,IC50,Melanocortin receptor 5 [11]; hek293,> 10000 nM
same,EC50,Melanocortin receptor 5 [12]; hek293,> 10000 nM
CCCC[C@H](N)C(=O)N[C@H]1CC(=O)NCCCC[C@@H](C(N)=O)NC(=O)[C@H](Cc2c[nH]c3ccccc23)NC(=O)[C@H](CCCNC(=N)N)NC(=O)[C@@H](Cc2ccc(Cl)cc2)N2Cc3ccccc3CC(NC1=O)C2=O (stereo not given in full),Activity,[1],60%
same,Activity,Melanocortin receptor 3 [2],55%
same,Activity,Melanocortin receptor 4 [3],33%
same,Activity,Melanocortin receptor 5 [4],45%
CCCC[C@H](N)C(=O)N[C@H]1CC(=O)NCCCC[C@@H](C(N)=O)NC(=O)[C@H](Cc2c[nH]c3ccccc23)NC(=O)[C@H](CCCN=C(N)N)NC(=O)[C@@H](Cc2ccc(Cl)cc2)N2Cc3ccccc3CC(NC1=O)C2=O (stereo not given in full),IC50,[5],> 1000 nM
same,EC50,[6],900 nM
same,IC50,Melanocortin receptor 3 [7],29 nM
same,EC50,Melanocortin receptor 3 [8],> 1000 nM
same,IC50,Melanocortin receptor 4 [9],2000 nM
same,EC50,Melanocortin receptor 4 [10],3200 nM
same,IC50,Melanocortin receptor 5 [11],123 nM
same,EC50,Melanocortin receptor 5 [12],180 nM
